Calls of active or inactive are those of the source. No cut-off for these calls is given here.
What was measured:
[1] = target: T1, Tyrosine-protein phosphatase non-receptor type 1 (Rattus norvegicus, UniProt P20417); assay: Inhibition of PTPase activity in rat hepatic membrane at a concentration of 50 uM using pNPP as the substrate; assay type: cell membranes, Liver
T1 sequence (P20417 whole entry): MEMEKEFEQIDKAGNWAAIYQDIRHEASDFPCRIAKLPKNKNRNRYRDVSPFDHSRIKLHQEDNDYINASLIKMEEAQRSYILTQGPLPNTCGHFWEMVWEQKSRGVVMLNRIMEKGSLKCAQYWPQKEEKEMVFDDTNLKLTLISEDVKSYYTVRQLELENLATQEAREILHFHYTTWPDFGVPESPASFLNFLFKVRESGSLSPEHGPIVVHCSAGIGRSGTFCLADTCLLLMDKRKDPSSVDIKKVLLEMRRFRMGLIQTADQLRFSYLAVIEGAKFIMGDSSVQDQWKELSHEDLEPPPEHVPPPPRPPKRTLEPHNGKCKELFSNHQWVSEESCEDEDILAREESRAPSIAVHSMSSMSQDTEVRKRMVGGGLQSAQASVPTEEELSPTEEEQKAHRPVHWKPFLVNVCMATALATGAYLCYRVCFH
Outline: (§1)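 Liver membranes from male Sprague-Dawley rats (100-150 g), about 30 µg protein per well. Preincubated 10 min at 37 °C with compound in 1.25% DMSO in 50 mM HEPES pH 7.4. Then 6.33 mM pNPP for 30 min at 37 °C, stopped with NaOH. p-Nitrophenol read at 410 nm. Run in triplicate. Reported as percent of untreated control.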

[2] = test system: Mus musculus; assay: Evaluated in vivo for their ability to decrease plasma glucose levels in diabetic C57BL/KsJ ob/ob mouse at a dose 100 mg/kg/day; NS is non significant; assay type: functional, organism-based
Outline: (§2)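 Diabetic db/db or ob/ob mice dosed orally once daily for 4 days. Plasma glucose and insulin reported as percent change from a vehicle-treated group. 4-6 mice per group. Significance set at p < 0.05 or p < 0.01 versus vehicle; NS means generally less than -15% change.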

[3] = target: T2, Tyrosine-protein phosphatase non-receptor type 1 (Rattus norvegicus) (UniProt P20417); assay: Inhibition of PTPase activity using recombinant r-PTP1B as the enzyme and IR-triphosphopeptide as substrate at 50 uM
T2 sequence (whole entry): T1 sequence (P20417 whole entry)
Outline: (§3)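 Rat recombinant PTP1B in 33 mM TRIS-HCl, 2 mM EDTA, 50 mM β-mercaptoethanol, pH 7.4 (about 1000-2000 nmol/min/mg). Preincubated 10 min at 37 °C with or without compound in HEPES buffer pH 7.4. Released phosphate read by malachite green-ammonium molybdate at 650 nm against a phosphate standard. Quadruplicates. IC50 by four-parameter logistic fit.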

[4] = test system: Mus musculus; assay: Evaluated for their ability to decrease plasma insulin levels in mouse at a dose 100 mg/kg/day.; NS is non significant; assay type: functional, organism-based; outline: as §2
[5] = target: T3, Tyrosine-protein phosphatase non-receptor type 1 (Mus musculus) (UniProt P35821); assay: Ability to decrease plasma insulin levels in mouse at a dose 100 mg/kg/day; assay type: functional, organism-based; outline: as §2
T3 sequence (whole entry): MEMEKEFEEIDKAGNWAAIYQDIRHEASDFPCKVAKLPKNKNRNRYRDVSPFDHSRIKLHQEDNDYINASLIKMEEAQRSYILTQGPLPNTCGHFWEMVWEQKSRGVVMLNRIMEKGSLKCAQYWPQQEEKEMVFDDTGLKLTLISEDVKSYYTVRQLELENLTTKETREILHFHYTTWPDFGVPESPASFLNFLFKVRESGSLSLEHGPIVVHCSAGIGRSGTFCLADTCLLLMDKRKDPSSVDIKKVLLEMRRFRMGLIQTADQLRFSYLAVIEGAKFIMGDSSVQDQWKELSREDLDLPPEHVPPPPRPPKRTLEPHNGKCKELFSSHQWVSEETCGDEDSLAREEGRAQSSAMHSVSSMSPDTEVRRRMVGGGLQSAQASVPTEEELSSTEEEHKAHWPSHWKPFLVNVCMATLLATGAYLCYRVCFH

[6] = target: T1, Tyrosine-protein phosphatase non-receptor type 1; assay: Inhibition of PTPase activity using recombinant r-PTP1B and IR-triphosphopeptide as substrate; ND is no data.; outline: as §3
[7] = target: T2, Tyrosine-protein phosphatase non-receptor type 1 (Rattus norvegicus); assay: Inhibition of PTPase (PTP1B) activity in rat hepatic membrane at 50 uM concentration, using pNPP as the substrate; assay type: cell membranes; settings: Liver; outline: as §1
[8] = target: T3, Tyrosine-protein phosphatase non-receptor type 1 (Mus musculus); assay: In vivo ability to decrease plasma glucose levels in diabetic C57BL/KsJ ob/ob mouse at a dose 100 mg/kg/day; assay type: functional, organism-based; outline: as §2
[9] = test system: Mus musculus; assay: Evaluated in vivo for their ability to decrease plasma glucose levels in diabetic C57BL/KsJ db/db mouse at a dose 50 mg/kg/day, *p indicates <0.05; assay type: functional; outline: as §2
[10] = test system: Mus musculus; assay: Evaluated for their ability to decrease plasma insulin levels in mouse at a dose 70 mg/kg/day; NS is not significant; assay type: functional, organism-based; outline: as §2
[11] = target: T2, Tyrosine-protein phosphatase non-receptor type 1 (Rattus norvegicus); assay: Inhibition of Protein-tyrosine phosphatase 1B activity in rat hepatic membrane at a concentration of 50 uM using pNPP as the substrate; assay type: cell membranes; settings: Liver; outline: as §1
[12] = test system: Mus musculus; assay: Evaluated in vivo for their ability to decrease plasma glucose levels in diabetic C57BL/KsJ db/db mouse at a dose 100 mg/kg/day; NS is not significant; assay type: functional, organism-based; outline: as §2
[13] = test system: Mus musculus; assay: Evaluated in vivo for their ability to decrease plasma glucose levels in diabetic C57BL/KsJ ob/ob mouse at a dose 70 mg/kg/day; NS is not significant; assay type: functional, organism-based; outline: as §2
[14] = target: T2, Tyrosine-protein phosphatase non-receptor type 1 (Rattus norvegicus); assay: Inhibition of PTPase activity using recombinant Protein-tyrosine phosphatase 1B as the enzyme and IR-triphosphopeptide as substrate at 50 uM
Outline: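 Recombinant rat PTP1B (human 321-aa form assayed the same way), activity about 1000-2000 nmol/min/mg, preincubated with compound for 10 min at 37 °C in HEPES pH 7.4. The reaction is started with 50 µM triphosphorylated insulin receptor 1142-1153 dodecapeptide and run 30 min at 37 °C. Released phosphate read by malachite green-molybdate at 650 nm, in quadruplicate. Result is percent inhibition versus control.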

[15] = target: T1, Tyrosine-protein phosphatase non-receptor type 1; assay: Inhibition of PTPase activity using recombinant r-PTP1B as the enzyme and IR-triphosphopeptide as substrate; outline: as §3
[16] = target: T1, Tyrosine-protein phosphatase non-receptor type 1; assay: Inhibition of PTPase activity using recombinant Protein-tyrosine phosphatase 1B as the enzyme and IR-triphosphopeptide as substrate
[17] = test system: Mus musculus; assay: Evaluated in vivo for their ability to decrease plasma glucose levels in diabetic C57BL/KsJ db/db mouse at a dose 100 mg/kg/day; assay type: functional; outline: as §2
[18] = test system: Mus musculus; assay: Evaluated in vivo for their ability to decrease plasma glucose levels in diabetic C57BL/KsJ ob/ob mouse at a dose 100 mg/kg/day.([…]); assay type: functional; outline: as §2
[19] = target: T2, Tyrosine-protein phosphatase non-receptor type 1 (Rattus norvegicus); assay: IC50 for PTPase activity, recombinant r-PTP1B as the enzyme .
[20] = test system: Mus musculus; assay: Evaluated in vivo for their ability to decrease plasma glucose levels in diabetic C57BL/KsJ db/db mouse at a dose 100 mg/kg/day.; assay type: functional; outline: as §2
[21] = test system: Mus musculus; assay: Evaluated for their ability to decrease plasma insulin levels in mouse at a dose 100 mg/kg/day.([…]); assay type: functional; outline: as §2
[22] = test system: Mus musculus; assay: Evaluated for their ability to decrease plasma insulin levels in mouse at a dose 100 mg/kg/day; **p indicates <0.01; assay type: functional
Outline: (§4)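 Mice dosed orally once daily for 4 days; plasma glucose and insulin measured and expressed as percent change versus a vehicle-treated group (mean ± SE, 4-6 mice/group). NS is generally less than -15% change. Significance is versus vehicle-treated mice.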

[23] = test system: Mus musculus; assay: Evaluated in vivo for their ability to decrease plasma glucose levels in diabetic C57BL/KsJ db/db mouse at a dose 100 mg/kg/day. *p indicates <0.05; assay type: functional; outline: as §4
[24] = test system: Mus musculus; assay: Evaluated in vivo for their ability to decrease plasma glucose levels in diabetic C57BL/KsJ ob/ob mouse at a dose 100 mg/kg/day; **p indicates <0.01; assay type: functional; outline: as §4
[25] = target: T4, Tyrosine-protein phosphatase non-receptor type 1 (Homo sapiens) (UniProt P18031); assay: % inhibition of PTPase activity, recombinant human Protein-tyrosine phosphatase 1B as the enzyme at a concentration 50 uM
T4 sequence (whole entry): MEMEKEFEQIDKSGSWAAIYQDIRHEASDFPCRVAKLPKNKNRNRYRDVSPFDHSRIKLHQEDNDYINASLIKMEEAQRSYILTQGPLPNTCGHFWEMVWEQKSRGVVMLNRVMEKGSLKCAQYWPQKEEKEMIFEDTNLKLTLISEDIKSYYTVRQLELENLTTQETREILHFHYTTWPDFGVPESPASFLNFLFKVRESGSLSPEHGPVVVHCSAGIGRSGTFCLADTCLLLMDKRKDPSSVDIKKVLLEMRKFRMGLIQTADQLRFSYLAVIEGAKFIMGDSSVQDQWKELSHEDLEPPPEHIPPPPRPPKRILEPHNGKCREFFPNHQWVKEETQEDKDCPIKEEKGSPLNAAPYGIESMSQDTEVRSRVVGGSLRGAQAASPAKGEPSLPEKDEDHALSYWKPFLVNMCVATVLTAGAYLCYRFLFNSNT
Outline: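 Human recombinant PTP1B (321 aa form) dephosphorylating IR-triphosphopeptide (pY1146/1150/1151), 50 µM final. Run as for the rat enzyme: 10 min preincubation with compound at 37 °C, pH 7.4, then 30 min reaction at 37 °C. Phosphate read by malachite green-ammonium molybdate at 650 nm. Quadruplicates. IC50 by four-parameter logistic regression.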

## Cc1oc(-c2ccc(C(F)(F)F)cc2)nc1COc1cccc(/C(=C/Cn2oc(=O)[nH]c2=O)C(C)(C)C)c1
[1]
  Inhibition %: 24%
[2]
  Decrease: inactive
[3]
  inhibition: 0.6%
[4]
  Decrease: inactive

## C/C(=C/C=C/Cn1oc(=O)[nH]c1=O)c1cccc(OCc2nc(-c3ccccc3)oc2C)c1
[5]
  Decrease: Not significant
[6]
  IC50: Not significant
[7]
  inhibition: 55%
[8]
  Decrease: Not significant
[9]
  Decrease: 19%

## C/C(=C\C=C\Cn1oc(=O)[nH]c1=O)c1cccc(OCc2nc(-c3ccccc3)oc2C)c1
[10]
  Decrease: inactive
[11]
  inhibition: 57%
[12]
  Decrease: inactive
[13]
  Decrease: inactive
[14]
  inhibition: 1.4%

## CCCC/C(=C\Cn1oc(=O)[nH]c1=O)c1cccc(OCc2cc(Cl)cc(Cl)c2)c1
[11]
  inhibition: 61%
[15]
  IC50: 800 nM
[7]
  inhibition: 57%
[16]
  IC50: 1800 nM

## Cc1oc(-c2ccc(OC(F)(F)F)cc2)nc1COc1cccc(C(C)CCn2oc(=O)[nH]c2=O)c1 (centres undefined)
[5]
  Decrease: Not significant
[17]
  Decrease: 41%
[6]
  IC50: Not significant
[7]
  inhibition: 47%
[8]
  Decrease: Not significant

## C/C(=C\CC1SC(=O)NC1=O)c1cccc(OCc2nc(-c3ccc(OC(F)(F)F)cc3)oc2C)c1 (centres undefined)
[18]
  Decrease: 44%
[19]
  IC50: 1500 nM
[20]
  Decrease: 18%
[7]
  inhibition: 46%
[21]
  Decrease: 63%

## CCC/C(=C\Cn1oc(=O)[nH]c1=O)c1cccc(OCc2nc(-c3ccc(C(F)(F)F)cc3)oc2C)c1
[11]
  inhibition: 58%
[22]
  Decrease: 82%
[23]
  Decrease: 59%
[24]
  Decrease: 58%
[25]
  inhibition: 1.9%
[14]
  inhibition: 2%
